Source: ChEMBL document CHEMBL4308919, “Discovery of TD-0212, an Orally Active Dual Pharmacology AT1 Antagonist and Neprilysin Inhibitor (ARNI)” (ACS Med Chem Lett, 2019)

Tests used:
[1] = biological target: T1, Type-1 angiotensin II receptor (Homo sapiens, UniProt P30556); assay: Displacement of Europium-labeled angiotensin-2 from human AT1 receptor expressed in CHOK1 cell membranes after 120 mins by DELFIA
T1 sequence (P30556 whole entry): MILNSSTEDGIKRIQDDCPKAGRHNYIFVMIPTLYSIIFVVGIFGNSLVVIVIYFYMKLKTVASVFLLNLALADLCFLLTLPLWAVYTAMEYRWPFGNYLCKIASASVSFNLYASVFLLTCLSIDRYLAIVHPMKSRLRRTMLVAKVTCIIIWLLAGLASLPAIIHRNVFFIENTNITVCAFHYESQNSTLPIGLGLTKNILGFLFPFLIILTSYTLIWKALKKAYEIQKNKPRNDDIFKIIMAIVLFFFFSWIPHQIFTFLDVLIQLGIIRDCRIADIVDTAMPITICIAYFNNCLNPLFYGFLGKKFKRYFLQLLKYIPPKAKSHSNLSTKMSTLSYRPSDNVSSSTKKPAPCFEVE

[2] = biological target: Angiotensin-converting enzyme (Homo sapiens, UniProt P12821); assay: Inhibition of recombinant human ACE using Mca-BK2 as substrate preincubated for 10 mins followed by fluorogenic substrate addition and measured after 20 mins by fluorescence assay
Chain of Angiotensin-converting enzyme (P12821 whole entry): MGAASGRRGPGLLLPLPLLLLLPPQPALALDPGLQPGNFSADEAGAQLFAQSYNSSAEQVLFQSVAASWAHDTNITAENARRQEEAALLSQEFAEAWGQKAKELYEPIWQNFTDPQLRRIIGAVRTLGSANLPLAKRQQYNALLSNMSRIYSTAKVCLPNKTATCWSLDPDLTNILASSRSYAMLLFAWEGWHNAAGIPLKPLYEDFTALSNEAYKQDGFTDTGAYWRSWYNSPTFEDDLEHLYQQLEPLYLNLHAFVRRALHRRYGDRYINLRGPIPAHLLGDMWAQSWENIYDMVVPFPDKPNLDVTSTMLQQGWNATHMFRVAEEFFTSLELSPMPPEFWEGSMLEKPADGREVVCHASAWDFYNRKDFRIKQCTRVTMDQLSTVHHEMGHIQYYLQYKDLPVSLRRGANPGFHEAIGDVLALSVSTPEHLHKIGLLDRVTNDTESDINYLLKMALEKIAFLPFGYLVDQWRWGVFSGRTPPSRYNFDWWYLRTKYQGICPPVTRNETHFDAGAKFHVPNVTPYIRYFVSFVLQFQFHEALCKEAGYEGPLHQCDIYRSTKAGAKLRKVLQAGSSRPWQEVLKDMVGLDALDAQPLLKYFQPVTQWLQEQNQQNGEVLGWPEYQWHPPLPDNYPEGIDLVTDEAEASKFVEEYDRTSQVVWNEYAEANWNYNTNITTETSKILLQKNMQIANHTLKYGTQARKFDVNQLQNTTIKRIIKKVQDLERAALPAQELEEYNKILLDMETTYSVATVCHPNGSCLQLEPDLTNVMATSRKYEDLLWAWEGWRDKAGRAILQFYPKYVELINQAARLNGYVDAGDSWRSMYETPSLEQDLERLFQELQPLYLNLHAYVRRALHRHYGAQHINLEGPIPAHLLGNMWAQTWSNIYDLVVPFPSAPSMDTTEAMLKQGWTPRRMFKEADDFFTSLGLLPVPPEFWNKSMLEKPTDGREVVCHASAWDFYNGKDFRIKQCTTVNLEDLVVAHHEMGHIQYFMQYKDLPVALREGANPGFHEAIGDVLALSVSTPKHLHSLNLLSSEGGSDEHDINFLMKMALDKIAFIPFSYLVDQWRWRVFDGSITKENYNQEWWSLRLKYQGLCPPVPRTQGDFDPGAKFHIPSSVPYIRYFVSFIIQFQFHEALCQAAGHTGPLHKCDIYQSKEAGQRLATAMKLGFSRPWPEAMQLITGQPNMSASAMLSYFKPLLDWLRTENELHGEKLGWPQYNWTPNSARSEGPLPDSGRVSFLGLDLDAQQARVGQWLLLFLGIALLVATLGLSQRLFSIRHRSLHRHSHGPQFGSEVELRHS

Rattus norvegicus [3] = assay: In vivo inhibition of NEP in Sprague-Dawley rat assessed as potentiation of ANP-induced elevation of urinary cGMP level at 3 mg/kg, iv treated for 5 mins at 15 mins post 2 doses of angiotensin-2 treatment at 15 minutes apart followed by ANP treatment measured up to 60 mins by EIA relative to control; type: functional
Summary of the method: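 Rat pharmacodynamic assay with intravenous dosing to exclude oral absorption. AT1 antagonism is read in the same animal as inhibition of the angiotensin-II-evoked pressor response. NEP inhibition is read as potentiation of ANP-induced elevation of urinary cGMP output, relative to vehicle.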

Neprilysin = Neprilysin (Homo sapiens, UniProt P08473); assay: Inhibition of NEP (unknown origin) preincubated for 10 mins followed by fluorogenic substrate addition and measured after 20 mins by fluorescence assay
Chain of Neprilysin (P08473 whole entry): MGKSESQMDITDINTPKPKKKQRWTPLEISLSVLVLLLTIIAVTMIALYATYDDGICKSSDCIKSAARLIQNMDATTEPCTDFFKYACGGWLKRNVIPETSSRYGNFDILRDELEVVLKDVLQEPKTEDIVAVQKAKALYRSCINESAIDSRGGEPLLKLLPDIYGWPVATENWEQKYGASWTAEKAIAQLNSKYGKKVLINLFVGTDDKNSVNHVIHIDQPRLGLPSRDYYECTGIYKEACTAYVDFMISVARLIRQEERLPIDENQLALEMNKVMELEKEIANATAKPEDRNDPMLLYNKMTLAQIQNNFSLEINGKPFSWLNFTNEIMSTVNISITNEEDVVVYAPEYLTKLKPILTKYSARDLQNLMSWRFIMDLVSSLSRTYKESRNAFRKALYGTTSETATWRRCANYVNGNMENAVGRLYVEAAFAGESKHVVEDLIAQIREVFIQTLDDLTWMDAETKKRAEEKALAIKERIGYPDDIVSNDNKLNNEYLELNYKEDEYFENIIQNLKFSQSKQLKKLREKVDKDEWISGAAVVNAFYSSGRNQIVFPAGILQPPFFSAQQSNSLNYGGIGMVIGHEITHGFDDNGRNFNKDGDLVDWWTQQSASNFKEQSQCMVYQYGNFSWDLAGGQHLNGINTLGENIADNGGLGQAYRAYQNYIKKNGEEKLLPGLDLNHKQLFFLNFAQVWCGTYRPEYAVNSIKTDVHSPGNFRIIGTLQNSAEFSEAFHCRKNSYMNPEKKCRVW

Rattus norvegicus [4] = assay: Induction of angioedema in normotensive rat assessed as increase in tracheal plasma extravasation by measuring Evans blue dye leakage into peritracheal tissue at 0.3 to 3 mg/kg, po; type: organism-based; details: in vivo
Summary of the method: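 Rat tracheal plasma extravasation model adapted from Sulpizio et al., used as a surrogate for upper-airway angioedema. Normotensive rats are dosed orally. Read-out is Evans Blue dye leakage into peritracheal tissue, compared with vehicle.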

Rattus norvegicus [5] = assay: Antihypertensive activity in DOCA salt-induced CD-1 rat model of hypertension assessed as reduction in blood pressure administered via oral gavage in ascending cumulative doses […] measured up to 24 hrs by telemetry method; type: functional
Summary of the method: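 Conscious DOCA-salt hypertensive rats, a low-renin model, dosed orally. Reduction in blood pressure is followed over time. ED10 is the dose giving an average 10% reduction in the 24 h average MAP.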

Rattus norvegicus [6] = assay: Antihypertensive activity in spontaneously hypertensive rat assessed as reduction in mean arterial pressure administered via oral gavage in […] measured up to 24 hrs by telemetry method; type: functional
Summary of the method: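 Conscious spontaneously hypertensive rats, dosed orally. Blood pressure is monitored by telemetry for 24 h after each dose. Sequential escalating doses of 3, 10, 30 and 100 mg/kg are given at 24 h intervals. Efficacy is the peak percent fall in MAP from baseline. Duration is the vehicle-adjusted % change in AUC over 24 h. Statistics: two-way ANOVA with Bonferroni post hoc.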

Rattus norvegicus [7] = assay: Antihypertensive activity in spontaneously hypertensive rat assessed as reduction in mean arterial pressure administered via oral gavage in ascending cumulative doses […] measured up to 24 hrs in presence of NEP inhibitor candoxatril by telemetry method; type: functional

Ki [1]	IC50 [2]	IC50 (Neprilysin)	SMILES	fold change (FC) (Rattus norvegicus [3])	Activity (Rattus norvegicus [4])	ED10 (Rattus norvegicus [5])	Activity (Rattus norvegicus [6])	ED10 (Rattus norvegicus [6])	ED10 (Rattus norvegicus [7])
> 10 µM	0.1 nM	0.2 nM	O=C(N[C@H]1CCS[C@H]2CCC[C@@H](C(=O)O)N2C1=O)[C@@H](S)Cc1ccccc1 [OMAPATRILAT]	5.3	Non-Toxic	66 mg/kg	Dose-dependent effect	15 mg/kg	–
–	–	–	CCCCC(=O)N(Cc1ccc(-c2ccccc2-c2nnn[nH]2)cc1)[C@H](C(=O)O)C(C)C	–	–	–	Dose-dependent effect	17 mg/kg	15 mg/kg
